Assay results: ChEMBL document CHEMBL1156597, “Structure-activity relationship of kahalalide F synthetic analogues” (J Med Chem, 2008)

Assays:
SK-MEL-28 = experiment: Cytotoxicity against human SK-MEL-28 cells after 48 hrs by SRB assay; type: functional, cell-based; conditions: Homo sapiens, SK-MEL-28, 48 h; for GI50: read-out: GI50; for CC50: read-out: LC50 (the source's name)
Method in brief: (§1)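 Cells grown in RPMI 1640 with 10% FBS and penicillin/streptomycin at 37 °C and 5% CO₂, trypsinized, then seeded at 5 × 10³/well. After 18 h drug-free attachment, samples in DMSO/EtOH/PBS (0.5:0.5:99) were added for 48 h continuous exposure. Cells were fixed with cold TCA (1 h, 4 °C) and stained with SRB (10 min). Tris-solubilized stain read at 490 nm. Triplicate wells, mean ± SD; GI₅₀ derived.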

[1] = Cytotoxicity against human IGROV-ET cells after 48 hrs by SRB assay; type: functional; conditions: for CC50: read-out: LC50 (the source's name); method in brief: as §1
[2] = Cytotoxicity against human HeLa-APL cells after 48 hrs by SRB assay; type: functional; method in brief: as §1
PANC-1 = experiment: Cytotoxicity against human PANC1 cells after 48 hrs by SRB assay; type: functional; conditions: PANC-1, 48 h; for CC50: read-out: LC50 (the source's name); method in brief: as §1
HeLa = experiment: Cytotoxicity against human HeLa cells after 48 hrs by SRB assay; type: functional; conditions: for CC50: read-out: LC50 (the source's name); method in brief: as §1
LNCaP = experiment: Cytotoxicity against human LNcaP cells after 48 hrs by SRB assay; type: functional; conditions: for CC50: read-out: LC50 (the source's name); method in brief: as §1
DU-145 = experiment: Cytotoxicity against human DU145 cells after 48 hrs by SRB assay; type: functional, cell-based; conditions: Homo sapiens, DU-145, 48 h; for GI50: read-out: GI50; for CC50: read-out: LC50 (the source's name); method in brief: as §1
SK-BR-3 = experiment: Cytotoxicity against human SKBR3 cells after 48 hrs by SRB assay; type: functional; conditions: SK-BR-3, 48 h; for GI50: read-out: GI50; for CC50: read-out: LC50 (the source's name); method in brief: as §1
A549 = experiment: Cytotoxicity against human A549 cells after 48 hrs by SRB assay; type: functional, cell-based; conditions: Homo sapiens, A549, 48 h; method in brief: as §1
HT-29 = experiment: Cytotoxicity against human HT29 cells after 48 hrs by SRB assay; type: functional, cell-based; conditions: Homo sapiens, HT-29, 48 h; for CC50: read-out: LC50 (the source's name); method in brief: as §1
[3] = Cytotoxicity against human IGROV cells after 48 hrs by SRB assay; type: functional; conditions: for CC50: read-out: LC50 (the source's name); method in brief: as §1
K562 = experiment: Cytotoxicity against human K562 cells after 48 hrs by SRB assay; type: functional; conditions: K562, 48 h; for CC50: read-out: LC50 (the source's name); method in brief: as §1
LoVo [4] = experiment: Cytotoxicity against human doxorubicin resistant LoVo cells after 48 hrs by SRB assay; type: functional; conditions: for CC50: read-out: LC50 (the source's name); method in brief: as §1
LoVo [5] = experiment: Cytotoxicity against human LoVo cells after 48 hrs by SRB assay; type: functional; conditions: for CC50: read-out: LC50 (the source's name)

SMILES	CC50 (SK-MEL-28) [nM]	CC50 [1] [nM]	GI50 [2] [nM]	LC50 (concentration giving 50% net cell kill) [2] [nM]	TGI [2] [nM]	CC50 (PANC-1) [nM]	GI50 (HeLa) [nM]	TGI (HeLa) [nM]	CC50 (HeLa) [nM]	CC50 (LNCaP) [nM]	TGI (DU-145) [nM]	GI50 (DU-145) [nM]	CC50 (DU-145) [nM]	CC50 (SK-BR-3) [nM]	LC50 (A549) [nM]	GI50 (A549; read-out: GI50) [nM]	CC50 (HT-29) [nM]	CC50 [3] [nM]	CC50 (K562) [nM]	CC50 (LoVo [4]) [nM]	further results
C/C=C1\NC(=O)[C@H](Cc2ccccc2)NC(=O)[C@@H](C(C)C)NC(=O)[C@@H]([C@H](C)CC)NC(=O)[C@H](NC(=O)[C@H](NC(=O)[C@H](CCCN)NC(=O)[C@H]2CCCN2C(=O)[C@H](NC(=O)[C@@H](NC(=O)[C@@H](NC(=O)[C@@H](CCCN)NC(=O)CCCC(C)C)[C@@H](C)O)C(C)C)C(C)C)[C@H](C)CC)[C@H](C)OC(=O)[C@H](C(C)C)NC1=O	1160	559	1100	965	1070	1760	1370	1400	1030	950	1270	1160	1170	907	3840	747	4270	382	1910	296	TGI (SK-MEL-28): 1150 nM; GI50 (SK-MEL-28): 1140 nM; GI50 [1]: 806 nM; GI50 ([1]; read-out: GI50): 103 nM; GI50 (PANC-1): 1420 nM; TGI (PANC-1): 1240 nM; GI50 (LNCaP): 853 nM; TGI (LNCaP): 1170 nM; TGI (SK-BR-3): 1770 nM; GI50 (SK-BR-3): 1720 nM; GI50 (A549): 888 nM; GI50 [3]: 630 nM; GI50 ([3]; read-out: GI50): 1130 nM; GI50 (K562): 877 nM; TGI (K562): 1120 nM; CC50 (LoVo [5]): 330 nM
C/C=C1\NC(=O)[C@H](Cc2ccccc2)NC(=O)[C@@H](C(C)C)NC(=O)[C@@H]([C@H](C)CC)NC(=O)[C@H](NC(=O)[C@H](NC(=O)[C@H](CCCN)NC(=O)[C@H]2CCCN2C(=O)[C@H](NC(=O)[C@@H](NC(=O)[C@H](C)NC(=O)[C@H](NC(=O)CCCC(C)C)C(C)C)C(C)C)C(C)C)[C@H](C)CC)[C@H](C)OC(=O)[C@H](C(C)C)NC1=O	1150	561	1280	873	1060	1810	1270	1120	998	967	1250	1420	1100	371	4930	641	437	503	1970	306	TGI (SK-MEL-28): 1190 nM; GI50 (SK-MEL-28): 1240 nM; GI50 [1]: 808 nM; GI50 ([1]; read-out: GI50): 1230 nM; GI50 (PANC-1): 1160 nM; TGI (PANC-1): 1420 nM; GI50 (LNCaP): 1380 nM; TGI (LNCaP): 1160 nM; GI50 (A549): 585 nM; GI50 (K562): 822 nM; TGI (K562): 1610 nM; GI50 (LoVo [4]): 1080 nM; TGI (LoVo [4]): 1190 nM; GI50 (LoVo [5]): 2050 nM; TGI (LoVo [5]): 2070 nM; CC50 (LoVo [5]): 338 nM
C/C=C1\NC(=O)[C@H](Cc2ccccc2)NC(=O)[C@@H](C(C)C)NC(=O)[C@@H]([C@H](C)CC)NC(=O)[C@H](NC(=O)[C@H](NC(=O)[C@H](CCCN)NC(=O)[C@H]2CCCN2C(=O)[C@H](NC(=O)[C@H](CCC2CCCCC2)NC(=O)[C@@H](NC(=O)[C@@H](CC2CCCCC2)NC(=O)CCCC(C)C)[C@@H](C)O)C(C)C)[C@H](C)CC)[C@H](C)OC(=O)[C@H](C(C)C)NC1=O	1490	968	4340	1660	3500	1640	2950	3510	1770	1380	2550	3300	1350	703	1670	3600	2490	7300	1790	9670	TGI (SK-MEL-28): 3090 nM; GI50 (SK-MEL-28): 3180 nM; TGI (SK-BR-3): 1690 nM; GI50 (SK-BR-3): 2060 nM; TGI (A549): 3240 nM; GI50 (HT-29): 2900 nM; TGI (HT-29): 2700 nM; GI50 (K562): 1790 nM; TGI (K562): 1790 nM; GI50 (LoVo [4]): 1210 nM; TGI (LoVo [4]): 1530 nM; GI50 (LoVo [5]): 2810 nM; TGI (LoVo [5]): 3010 nM; CC50 (LoVo [5]): 3220 nM
C/C=C1\NC(=O)[C@H](Cc2ccccc2)NC(=O)[C@@H](C(C)C)NC(=O)[C@@H]([C@H](C)CC)NC(=O)[C@H](NC(=O)[C@H](NC(=O)[C@H](CCCN)NC(=O)[C@H]2CCCN2C(=O)[C@H](NC(=O)[C@@H](NC(=O)[C@H](CCC(=O)O)NC(=O)[C@H](NC(=O)CCCC(C)C)C(C)C)C(C)C)C(C)C)[C@H](C)CC)[C@H](C)OC(=O)[C@H](C(C)C)NC1=O	1470	639	2060	956	1890	1740	2550	2500	1100	838	2630	2480	1370	356	7080	1630	422	483	1960	294	GI50 [1]: 849 nM; GI50 ([1]; read-out: GI50): 1130 nM; GI50 (LNCaP): 1070 nM; TGI (LNCaP): 949 nM; TGI (A549): 1450 nM; GI50 [3]: 498 nM; GI50 ([3]; read-out: GI50): 857 nM; CC50 (LoVo [5]): 292 nM
